Most compounds without a hit are left out; they make up all but 1.9% or so of the library.
CHRM4 PAM: potentiates acetylcholine response at human M4 receptor. P08173. CHO-K1 hM4/Gqi5, Fluo-8 calcium fluorescence, ACh EC20; 0% = ACh EC20, 100% = maximal ACh. activation, % at 3 µM. 0.4% of 360,000 active. AID 624126;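 active means activation above its plate's cutoff, the mean activation of sample wells plus 3 SD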
CHRM5 agonist: agonists of human muscarinic M5 receptor (CHRM5); 0.19% of 360,000 active; P08912; AID 624037; CHO-K1 hM5 cells, Fluo-8 calcium fluorescence; 0% DMSO wells, 100% maximal acetylcholine response; activation, % at 3 µM;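 active means activation above the run's mean over test compounds plus 3 SD, cut at about 23% in these data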;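 further: signal is peak over basal fluorescence ratio across the kinetic read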
Target sequence (P08912 whole entry, looked up): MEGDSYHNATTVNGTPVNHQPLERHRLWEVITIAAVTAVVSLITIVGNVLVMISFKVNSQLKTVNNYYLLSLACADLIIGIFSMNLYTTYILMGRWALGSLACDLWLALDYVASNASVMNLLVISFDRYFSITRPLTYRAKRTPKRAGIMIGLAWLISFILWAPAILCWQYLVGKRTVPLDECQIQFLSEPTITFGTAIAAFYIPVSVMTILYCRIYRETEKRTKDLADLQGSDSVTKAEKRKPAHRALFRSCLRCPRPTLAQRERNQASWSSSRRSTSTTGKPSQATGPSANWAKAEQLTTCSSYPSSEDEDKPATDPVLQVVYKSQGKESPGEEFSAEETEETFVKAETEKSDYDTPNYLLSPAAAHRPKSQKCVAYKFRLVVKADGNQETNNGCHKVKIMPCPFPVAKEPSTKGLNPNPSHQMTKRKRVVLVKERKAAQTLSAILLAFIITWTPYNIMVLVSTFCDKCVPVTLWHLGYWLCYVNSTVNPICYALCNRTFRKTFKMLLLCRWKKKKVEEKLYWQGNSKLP
M5 antag: CHRM5 antagonism in calcium assay; inhibition, % at 3 µM; P08912; CHO-hM5 cells, Fluo-8 calcium fluorescence, ACh EC80; 0.59% of 360,000 active;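 active means inhibition above a per-plate cutoff, the mean of that plate's test compounds plus 3 SD, cut at about 27% in these data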;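 further: 0% = acetylcholine EC80 with DMSO and 100% = DMSO without agonist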
CHRM5 PAM: potentiates acetylcholine response at human M5 receptor; P08912; CHO-K1 hM5, Fluo-8 calcium, ACh EC20 PAM; 0% = ACh EC20, 100% = ACh EC100; activation, % at 3 µM; 0.3% of 360,000 active;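 active means activation above the run cutoff, the mean activation of all test compounds plus 3 SD, cut at about 18% in these data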
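Assay system: CHO-K1 hM5 cells. Also added: acetylcholine at EC20 concentration, added after compound. Dosing: 3 µM, single dose. Times: compound preincubation 140 s before EC20 acetylcholine addition. Signal: Fluo-8 calcium fluorescence. Measure: % activation relative to EC20 and EC100 ACh responses. Repeats: singlicate, one well per test compound.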
CHRM4 antagonist: antagonists of human muscarinic M4 receptor (CHRM4); CHO-hM4 cells, ACh EC80, Fluo-8 calcium fluorescence; P08173; 0.73% of 360,000 active; inhibition, % at 3 µM;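 active means inhibition above its plate's cutoff, the mean inhibition of sample wells plus 3 SD, cut at about 27% in these data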;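 further: 0% = acetylcholine EC80 with DMSO and 100% = DMSO without agonist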
CHRM4 agonist: agonists of human muscarinic M4 receptor (CHRM4); activation, % at 3 µM; AID 624127; CHO-K1 hM4/Gqi5, Fluo-8 calcium fluorescence; vehicle 0%, full acetylcholine response 100%; P08173; 0.14% of 360,000 active;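 active means activation above the run mean over all test wells plus 3 SD, cut at about 32% in these data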;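 further: peak over basal fluorescence ratio per well then scaled between controls; 0% = DMSO wells and 100% = acetylcholine at EC100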
Active calls of the source: *.

`NC(=O)c1ccc(=O)n(C2OC(CO)C(O)C2O)c1` (stereo not drawn) gave CHRM4 PAM 14, CHRM5 agonist 3, M5 antag 2, CHRM5 PAM 1, CHRM4 antagonist 2 and CHRM4 agonist 1.
For Cc1cc(C)nc(/N=C(\N)Nc2ccc(F)c([N+](=O)[O-])c2)n1 the results were CHRM4 PAM -24, CHRM5 agonist 8, M5 antag 6, CHRM5 PAM -12, CHRM4 antagonist 26 and CHRM4 agonist 55*.
`CNC(=O)C12CCC(C)(c3nc4cc(C)c(C)cc4nc31)C2(C)C` (stereo not drawn) gave CHRM4 PAM 3, CHRM5 agonist -1, M5 antag 2, CHRM5 PAM 1, CHRM4 antagonist -3 and CHRM4 agonist 0.
O=[N+]([O-])c1ccc(S(=O)(=O)NCC(c2ccc3c(c2)OCO3)N2CCOCC2)cc1 (stereo not drawn) was read as CHRM4 PAM 1, CHRM5 agonist 0, M5 antag -1, CHRM5 PAM 4, CHRM4 antagonist -3 and CHRM4 agonist 1.
CCOc1ccc(NS(=O)(=O)c2ccc(C(=O)N3CC(C)OC(C)C3)cc2)cc1 (stereo not drawn) was read as CHRM4 PAM -6, CHRM5 agonist 57*, M5 antag 5, CHRM5 PAM -17, CHRM4 antagonist 3 and CHRM4 agonist 66*.
Screening CCC1S/C(=N/N=C/c2ccco2)N(c2ccc(F)cc2)C1=O (stereo not drawn) returned CHRM4 PAM -6, CHRM5 agonist 0, M5 antag 11, CHRM5 PAM -5, CHRM4 antagonist 7 and CHRM4 agonist 0.
`CCOC(=O)/C=C/C(=O)Nc1ccc(Oc2ccccc2)cc1` gave CHRM4 PAM -16, CHRM5 agonist -3, M5 antag 36*, CHRM5 PAM -26, CHRM4 antagonist 20 and CHRM4 agonist 13.
For COc1ccc(COc2ccccc2C(=O)NCc2ccccc2)cc1F the results were CHRM4 PAM -15, CHRM5 agonist 4, M5 antag 28*, CHRM5 PAM -19, CHRM4 antagonist 19 and CHRM4 agonist 14.
For CC(=C/c1ccccc1)/C=N/NC(=O)c1cccs1 the results were CHRM4 PAM -1, CHRM5 agonist -5, M5 antag 3, CHRM5 PAM -5, CHRM4 antagonist -3 and CHRM4 agonist -1.
For COCCNC(=O)c1cccc(OC2CCN(Cc3ccc(C(=O)OC)cc3)CC2)c1 the results were CHRM4 PAM -15, CHRM5 agonist -24, M5 antag 25, CHRM5 PAM -30, CHRM4 antagonist 60* and CHRM4 agonist 0.
`CCOc1ccc(NC(=O)CCn2c(=S)oc3ccccc32)cc1` gave CHRM4 PAM 27*, CHRM5 agonist -1, M5 antag 20, CHRM5 PAM 9, CHRM4 antagonist 18 and CHRM4 agonist 1.
For Cc1ccc(S(=O)(=O)NCCN2CCNC2=O)cc1 the results were CHRM4 PAM 34*, CHRM5 agonist 4, M5 antag -9, CHRM5 PAM 10, CHRM4 antagonist -21 and CHRM4 agonist 0.
Screening CC1CCc2sc(C(=O)N(C)CC(=O)Nc3cccc(F)c3)cc2C1 (stereo not drawn) returned CHRM4 PAM 3, CHRM5 agonist -1, M5 antag -3, CHRM5 PAM -5, CHRM4 antagonist -5 and CHRM4 agonist 6.
Screening COc1ccc(/C=C2\SC(=S)N(CCC(=O)N(CCO)Cc3ccccc3)C2=O)cc1OC returned CHRM4 PAM 37*, CHRM5 agonist -2, M5 antag -5, CHRM5 PAM 8, CHRM4 antagonist 17 and CHRM4 agonist 5.
Screening O=C(O)CCC(=O)Nc1sc2c(c1C(=O)Nc1cccc3ccccc13)CCCCC2 returned CHRM4 PAM 0, CHRM5 agonist 0, M5 antag 1, CHRM5 PAM 1, CHRM4 antagonist 1 and CHRM4 agonist 1.
O=C(COC(=O)COc1ccccc1)Nc1ccc(Br)cc1Br was read as CHRM4 PAM 1, CHRM5 agonist 2, M5 antag 12, CHRM5 PAM 3, CHRM4 antagonist 6 and CHRM4 agonist 0.
For COCCCNc1nc2ccccc2nc1NS(=O)(=O)c1cccc(Cl)c1 the results were CHRM4 PAM 0, CHRM5 agonist -2, M5 antag -8, CHRM5 PAM 5, CHRM4 antagonist -7 and CHRM4 agonist 1.
For CSC(=Nc1ccccc1)N=C(SCc1ccccc1)N(C)C the results were CHRM4 PAM -12, CHRM5 agonist -5, M5 antag 16, CHRM5 PAM -5, CHRM4 antagonist 46* and CHRM4 agonist 14.
`Cc1onc(-c2ccccc2Cl)c1C(=O)NCc1ccccc1` gave CHRM4 PAM 3, CHRM5 agonist -3, M5 antag -3, CHRM5 PAM -1, CHRM4 antagonist -6 and CHRM4 agonist 0.
`O=S(=O)(CCN1CCN(C(c2ccccc2)c2ccccc2)CC1)C(F)(F)F` gave CHRM4 PAM -15, CHRM5 agonist -6, M5 antag 45*, CHRM5 PAM -22, CHRM4 antagonist 48* and CHRM4 agonist 1.
For C=CCN(c1ccc(OC)cc1)S(=O)(=O)c1ccc(Cl)c(C(=O)OCC(=O)NC2CC2)c1 the results were CHRM4 PAM -7, CHRM5 agonist 0, M5 antag 4, CHRM5 PAM -10, CHRM4 antagonist 4 and CHRM4 agonist 4.
`CCc1ccccc1NC(=O)c1onc(C)c1Cl` gave CHRM4 PAM -16, CHRM5 agonist -1, M5 antag 7, CHRM5 PAM -9, CHRM4 antagonist 55* and CHRM4 agonist 0.
For O=C1/C(=C/c2cccc(Br)c2)SC(=S)N1CCC(=O)N(CCO)c1ccccc1 the results were CHRM4 PAM 4, CHRM5 agonist 2, M5 antag 4, CHRM5 PAM 9, CHRM4 antagonist -8 and CHRM4 agonist 1.
`O=[N+]([O-])c1ccc(N2CCN(C(=S)Nc3ccc(F)cc3)CC2)cc1` gave CHRM4 PAM -11, CHRM5 agonist 8, M5 antag 13, CHRM5 PAM -19, CHRM4 antagonist 4 and CHRM4 agonist 15.
`CSC1=NSC2=NC(=O)/C(=C/c3coc4ccc(O)cc4c3=O)C(=N)N12` gave CHRM4 PAM -8, CHRM5 agonist 53*, M5 antag 28*, CHRM5 PAM -5, CHRM4 antagonist 20 and CHRM4 agonist 26.
Cc1ccc(Oc2ncccc2CO)cc1 was read as CHRM4 PAM 26*, CHRM5 agonist 0, M5 antag -15, CHRM5 PAM 6, CHRM4 antagonist -4 and CHRM4 agonist 2.
O=C(Nc1cccc(NC(=O)c2ccccc2Cl)c1)c1ccco1 was read as CHRM4 PAM 0, CHRM5 agonist -1, M5 antag -2, CHRM5 PAM -2, CHRM4 antagonist -9 and CHRM4 agonist 8.
